Measurements as given in ChEMBL document CHEMBL2086292, “Chalcogenopyrylium compounds as modulators of the ATP-binding cassette transporters P-glycoprotein (P-gp/ABCB1) and multidrug resistance protein 1 (MRP1/ABCC1)” (J Med Chem, 2012).
Where “and” joins values, the source holds several entries; their conditions need not be identical. Equal entries are not always repeated. Blank lines part the entries; values can stand above or below the compound they belong to.

Columns and labels:
[1] = target: T1, MRP1 (Multidrug resistance-associated protein 1) (Homo sapiens, UniProt P33527); test: Inhibition of human MRP1-mediated uptake of [3H]E2-17betaG in HEK cell membrane vesicles at 10 uM by liquid scintillation counter; type: cell membranes, HEK293; details: HEK cell membrane vesicles with human MRP1, probe [3H]E2-17betaG
T1 sequence (P33527 whole entry): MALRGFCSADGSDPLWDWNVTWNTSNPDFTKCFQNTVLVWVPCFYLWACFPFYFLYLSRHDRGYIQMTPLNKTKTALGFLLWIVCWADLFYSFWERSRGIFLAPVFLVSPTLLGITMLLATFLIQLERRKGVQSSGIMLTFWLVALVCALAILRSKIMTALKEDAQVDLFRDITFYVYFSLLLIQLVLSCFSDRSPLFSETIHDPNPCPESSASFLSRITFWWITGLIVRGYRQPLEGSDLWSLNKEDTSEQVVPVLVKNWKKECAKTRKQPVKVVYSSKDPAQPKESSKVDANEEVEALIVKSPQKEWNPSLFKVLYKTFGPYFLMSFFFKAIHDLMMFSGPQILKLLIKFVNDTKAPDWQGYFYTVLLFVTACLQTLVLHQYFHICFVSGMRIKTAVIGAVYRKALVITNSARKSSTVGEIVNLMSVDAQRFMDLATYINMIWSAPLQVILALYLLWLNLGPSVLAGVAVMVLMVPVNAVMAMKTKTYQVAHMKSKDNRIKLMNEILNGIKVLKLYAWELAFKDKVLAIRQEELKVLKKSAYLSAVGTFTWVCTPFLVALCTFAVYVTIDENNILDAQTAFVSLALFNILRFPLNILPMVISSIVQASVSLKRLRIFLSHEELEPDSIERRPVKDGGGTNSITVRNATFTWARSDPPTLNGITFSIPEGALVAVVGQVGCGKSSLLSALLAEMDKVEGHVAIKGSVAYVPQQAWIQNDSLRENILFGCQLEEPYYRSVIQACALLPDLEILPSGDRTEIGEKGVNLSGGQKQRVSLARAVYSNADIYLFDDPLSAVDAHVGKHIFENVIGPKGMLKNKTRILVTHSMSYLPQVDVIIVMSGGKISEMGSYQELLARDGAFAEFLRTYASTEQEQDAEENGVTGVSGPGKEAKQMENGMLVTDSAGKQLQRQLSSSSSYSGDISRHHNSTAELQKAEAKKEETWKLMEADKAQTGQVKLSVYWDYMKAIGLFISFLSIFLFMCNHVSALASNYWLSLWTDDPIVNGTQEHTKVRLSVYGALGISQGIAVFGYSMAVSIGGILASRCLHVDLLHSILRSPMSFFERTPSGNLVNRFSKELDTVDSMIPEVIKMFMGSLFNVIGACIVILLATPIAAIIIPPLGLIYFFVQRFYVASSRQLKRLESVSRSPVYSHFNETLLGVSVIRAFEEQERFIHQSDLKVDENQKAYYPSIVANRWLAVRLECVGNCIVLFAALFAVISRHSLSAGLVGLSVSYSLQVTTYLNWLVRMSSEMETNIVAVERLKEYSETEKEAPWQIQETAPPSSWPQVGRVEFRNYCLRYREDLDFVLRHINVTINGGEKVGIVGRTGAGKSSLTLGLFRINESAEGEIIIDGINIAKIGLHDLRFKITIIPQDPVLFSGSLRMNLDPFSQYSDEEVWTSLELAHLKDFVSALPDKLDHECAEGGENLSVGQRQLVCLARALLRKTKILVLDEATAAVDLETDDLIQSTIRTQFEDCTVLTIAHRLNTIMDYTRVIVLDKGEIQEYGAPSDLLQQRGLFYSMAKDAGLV
In short: (§1)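 Inside-out membrane vesicles from HEK cells stably transfected with human MRP1. Vesicle protein (2 μg) incubated in Tris-sucrose buffer pH 7.4 with 400 nM [3H]E2-17βG, 4 mM ATP or AMP and 10 mM MgCl2, 3 min at 37 °C, in duplicate; DMSO ≤1% final. Stopped by ice-cold dilution and rapid filtration, then scintillation counted. ATP-dependent uptake taken as ATP minus AMP values; inhibition reported as percent.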

[2] = target: T1, MRP1 (Multidrug resistance-associated protein 1); test: Inhibition of human MRP1-mediated uptake of [3H]E2-17betaG in HEK cell membrane vesicles at 1 uM by liquid scintillation counting relative to control; type: cell membranes, HEK293; details: HEK cell membrane vesicles with human MRP1, probe [3H]E2-17betaG; in short: as §1
[3] = system: P-glycoprotein (MDR1); test: P-glycoprotein-mediated transport in MDCK2-MDR1 cells assessed as permeability across basolateral to apical side at 5 uM after 1 hr; details: dog, MDCK-MDR1
[4] = target: P-gp (ABCB1) (Homo sapiens, UniProt P08183); test: Induction of ATPase activity of human His10-tagged P-gp expressed in BHK cells assessed as inorganic phosphate release after 30 mins relative to control; type: cell-based; details: human His10-tagged P-gp expressed in BHK cells, read-out: FC
Chain of P-gp (ABCB1) (P08183 whole entry): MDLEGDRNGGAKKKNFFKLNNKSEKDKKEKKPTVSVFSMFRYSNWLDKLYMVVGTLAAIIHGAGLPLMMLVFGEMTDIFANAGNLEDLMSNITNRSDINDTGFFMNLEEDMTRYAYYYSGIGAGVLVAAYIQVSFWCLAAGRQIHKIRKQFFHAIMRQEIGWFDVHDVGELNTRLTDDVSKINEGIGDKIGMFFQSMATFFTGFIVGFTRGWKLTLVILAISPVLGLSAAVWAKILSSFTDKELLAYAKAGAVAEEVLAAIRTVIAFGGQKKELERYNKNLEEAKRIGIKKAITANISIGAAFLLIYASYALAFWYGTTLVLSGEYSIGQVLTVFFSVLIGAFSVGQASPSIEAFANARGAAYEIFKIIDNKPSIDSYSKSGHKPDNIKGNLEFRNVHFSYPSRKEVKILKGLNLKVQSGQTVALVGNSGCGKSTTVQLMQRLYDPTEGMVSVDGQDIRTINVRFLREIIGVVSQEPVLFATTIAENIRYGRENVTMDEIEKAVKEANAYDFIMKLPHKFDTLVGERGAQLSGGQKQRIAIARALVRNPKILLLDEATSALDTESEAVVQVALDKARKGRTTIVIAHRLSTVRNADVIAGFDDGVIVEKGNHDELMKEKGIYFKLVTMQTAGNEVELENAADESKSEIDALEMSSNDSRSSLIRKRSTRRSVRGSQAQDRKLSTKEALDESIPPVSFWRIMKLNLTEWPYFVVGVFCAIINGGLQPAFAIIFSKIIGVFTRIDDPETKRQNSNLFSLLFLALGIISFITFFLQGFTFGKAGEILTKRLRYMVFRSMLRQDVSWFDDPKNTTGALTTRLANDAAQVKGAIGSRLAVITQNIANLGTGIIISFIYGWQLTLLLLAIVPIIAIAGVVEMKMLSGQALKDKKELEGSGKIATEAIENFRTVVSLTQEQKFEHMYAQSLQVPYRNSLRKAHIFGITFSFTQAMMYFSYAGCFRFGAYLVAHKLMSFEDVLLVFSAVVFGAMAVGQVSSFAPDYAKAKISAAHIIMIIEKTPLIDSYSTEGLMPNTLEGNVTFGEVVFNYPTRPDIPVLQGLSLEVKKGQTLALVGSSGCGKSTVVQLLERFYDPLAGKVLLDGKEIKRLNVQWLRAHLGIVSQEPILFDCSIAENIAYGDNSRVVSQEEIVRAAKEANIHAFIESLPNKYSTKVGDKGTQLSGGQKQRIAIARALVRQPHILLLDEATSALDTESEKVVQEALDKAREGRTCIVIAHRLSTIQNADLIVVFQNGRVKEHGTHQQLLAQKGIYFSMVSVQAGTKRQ
In short: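 Human P-gp with C-terminal His10 tag, stably expressed in BHK cells, purified by Ni-chelate chromatography and mixed 1:1 with 10 mg/mL sheep brain phosphatidylethanolamine in TBS (10 mM Tris/HCl pH 7.4, 150 mM NaCl), then sonicated. Compound titrated, 30 min at 37 °C. Inorganic phosphate released from ATP measured. Vmax expressed as fold over basal activity; KM is the concentration giving half-maximal stimulation.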

[5] = target: T1, MRP1 (Multidrug resistance-associated protein 1); test: Inhibition of human MRP1 mediated uptake of [3H]E2-17betaG in HEK cell membrane vesicles at 30 uM by liquid scintillation counting relative to control; type: cell membranes, HEK293; details: HEK cell membrane vesicles with human MRP1, probe [3H]E2-17betaG; in short: as §1
[6] = system: MDCK-II; test: Inhibition of P-gp expressed in MDCK2-MDR1 cells at 5 uM by calcein AM accumulation assay relative to LSN 335984; type: cell-based
In short: (§2)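 MDCKII cells transfected with wild-type human MDR1, seeded at 40000 cells/well and used on day 4. Washed in DPBS with 10 mM HEPES pH 7.4, then compound in the same buffer 30 min at 37 °C. Replaced with compound plus 0.5 μg/mL calcein AM for a further 20 min. Fluorescence read at Ex 485/Em 530 nm. Signal expressed relative to 5 μM LSN 335984, taken as complete inhibition; vehicle 0.25% DMSO. IC50 from 1:1 serial dilutions by variable-slope sigmoidal fit.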

[7] = Inhibition of P-gp mediated [3H]VIN efflux in MDCK2-MDR1 cells by scintillation counter; type: cell-based; details: MDCK-II
In short: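 MDCKII-MDR1 monolayers on Transwell filters, used on day 6. Rinsed in DPBSH, then preincubated 30 min at 37 °C with compound ([…]) in BSA/DPBSH. [3H]vinblastine (0.25 μCi/mL) plus compound added basolaterally and fresh compound solution added apically. Apical buffer replaced every 10 min; apical radioactivity counted by scintillation. IC50 fitted.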

[8] = Octanol-water partition coefficient, log P of the compound in PBS at pH 7.4 after 1 hr by shake flask method; type: physicochemical
In short: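 Shake-flask method: saturated n-octanol solution shaken with an equal volume of PBS pH 7.4 for 3–5 min, then left to settle 1 h at 23 °C. Concentration in each layer measured spectrophotometrically.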

[9] = Normalized ratio of the compound assessed as ratio of PBA/AB in absence of LSN 335984 to ratio of PBA/AB in presence of LSN 335984 in MDCK2-MDR1 cells at 5 uM after 1 hr; type: ADME, cell-based, Canis lupus familiaris; details: dog, mdck-mdr1, 1 h
In short: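 MDCKII-MDR1 cells seeded at 50000 cells/cm² on Transwell filters, used on day 6. Preincubated 30 min with 4.3 mg/mL BSA in DPBSH, with or without 5 μM LSN 335984. Compound (5 μM) added to the apical or basolateral donor chamber and incubated 1 h at 37 °C with nutation. Donor and receiver samples quantified by LC-MS/MS. AB and BA permeabilities calculated. Normalized ratio is the BA/AB ratio without inhibitor divided by the ratio with inhibitor.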

[10] = system: MDCK-II; test: Inhibition of P-gp expressed in MDCK2-MDR1 cells at 25 uM by calcein AM accumulation assay relative to LSN 335984; type: cell-based; in short: as §2
[11] = Inhibition of P-gp expressed in MDCK2-MDR1 cells by calcein AM accumulation assay; type: cell-based; details: MDCK-II
In short: as §2, with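 “min.” for “min. Fluorescence read at Ex 485/Em 530 nm. Signal expressed relative to 5 μM LSN 335984, taken as complete inhibition; vehicle 0.25% DMSO.”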

[12] = system: P-glycoprotein (MDR1); test: P-glycoprotein-mediated transport in MDCK2-MDR1 cells assessed as permeability across apical to basolateral side at 5 uM after 1 hr; details: dog, MDCK-MDR1
[13] = target: T1, MRP1 (Multidrug resistance-associated protein 1); test: Inhibition of human MRP1 mediated uptake of [3H]E2-17betaG in HEK cell membrane vesicles at 5 uM by liquid scintillation counting relative to control; type: cell membranes, HEK293; details: HEK cell membrane vesicles with human MRP1, probe [3H]E2-17betaG
In short: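 Inside-out vesicles from stably transfected HEK-MRP1 cells (2 μg protein) in Tris-sucrose buffer pH 7.4 with [³H]E₂17βG 400 nM, ATP or AMP 4 mM, MgCl₂ 10 mM, 3 min at 37 °C, compound at 5 μM; DMSO ≤1%; stopped by ice-cold dilution, rapid filtration, scintillation counting; ATP-dependent uptake = ATP minus AMP; duplicate wells.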

[14] = target: ATP-dependent translocase ABCB1 (Homo sapiens, UniProt P08183); test: Inhibition of VER-stimulated human His10-tagged P-gp ATPase activity expressed in BHK cells after 15 mins; type: cell-based
Chain of ATP-dependent translocase ABCB1 (P08183 whole entry): as above

SMILES: CN(C)c1ccc(-c2cc(-c3ccc(C(=S)N4CCCCC4)s3)cc(C(C)(C)C)[s+]2)cc1.[Cl-]
inhibition at 10 µM [1]: 93% | inhibition at 1 µM [2]: 36% | Papp B-A at 1 h, 5 µM [3]: 320 nm/s | fold induction at 0.5 h [4]: 5.2 | inhibition at 30 µM [5]: 93% | inhibition [6]: 31% | IC50 [7]: 11.5 µM | logD at 1 h [8]: 2.1 | Ratio [9]: 705 | inhibition [10]: 74% | IC50 [11]: 38 µM | Papp A-B at 1 h, 5 µM [12]: 0.3 nm/s

SMILES: c1ccc(-c2cc(-c3ccc(N4CCOCC4)cc3)[te+]c(-c3ccc(N4CCOCC4)cc3)c2)cc1
fold induction at 0.5 h [4]: 4 | inhibition at 30 µM [5]: 89%

SMILES: CC(C)(C)c1cc(-c2ccc(C(=S)N3CCCCC3)s2)cc(C(C)(C)C)[te+]1
inhibition at 5 µM [13]: 50% | fold induction at 0.5 h [4]: 7.4

SMILES: CCN(CC)C(=O)c1ccccc1-c1cc(C(C)(C)C)[te+]c(C(C)(C)C)c1
fold induction at 0.5 h [4]: 6.9 | inhibition at 30 µM [5]: 45%

SMILES: CC(C)(C)c1cc(-c2ccccc2)cc(C(C)(C)C)[te+]1
fold induction at 0.5 h [4]: 1.5 | inhibition at 30 µM [5]: 34%

SMILES: CC(C)(C)c1cc(-c2ccc(C(=S)N3CCCCC3)s2)cc(C(C)(C)C)[se+]1
fold induction at 0.5 h [4]: 4.3 | inhibition at 30 µM [5]: 81%

SMILES: CC(C)(C)c1cc(-c2ccc(C(=O)O)s2)cc(C(C)(C)C)[te+]1
inhibition at 5 µM [13]: 24% | fold induction at 0.5 h [4]: < 1.4 | IC50 [14]: 162 µM

SMILES: CC(C)(C)c1cc(-c2ccc(C(=S)N3CCCCC3)s2)cc(C(C)(C)C)[s+]1
inhibition [6]: 3.6% | inhibition [10]: 27% and < 7%

SMILES: CN(C)c1ccc(-c2cc(-c3ccc(N(C)C)cc3)[te+]c(C(C)(C)C)c2)cc1
fold induction at 0.5 h [4]: 8.4 | inhibition at 30 µM [5]: 96%

Further lines, with some results ahead:

inhibition at 5 µM [13]: 70% | fold induction at 0.5 h [4]: 5.9
SMILES: CCCCc1cc(-c2ccc(N(C)C)cc2)cc(-c2ccc(N(C)C)cc2)[s+]1

fold induction at 0.5 h [4]: 13 | inhibition at 30 µM [5]: 96%
SMILES: CN(C)c1ccc(-c2cc(-c3ccc(C(=O)O)s3)cc(C(C)(C)C)[s+]2)cc1

inhibition at 10 µM [1]: 32% | inhibition at 1 µM [2]: 0% | Papp B-A at 1 h, 5 µM [3]: 300 nm/s | fold induction at 0.5 h [4]: 3.7 | logD at 1 h [8]: 0.7 | Ratio [9]: 15 | Papp A-B at 1 h, 5 µM [12]: 1.8 nm/s
SMILES: CC(C)(C)c1cc(-c2ccc(C(=S)N3CCCCC3)s2)cc(C(C)(C)C)[s+]1.[Cl-]

fold induction at 0.5 h [4]: 7.2 | inhibition at 30 µM [5]: 94%
SMILES: CN(C)c1ccc(-c2cc(-c3ccc(N(C)C)cc3)[s+]c(C(C)(C)C)c2)cc1

fold induction at 0.5 h [4]: 13.5 | inhibition at 30 µM [5]: 43%
SMILES: CCN(CC)C(=O)c1ccccc1-c1cc(-c2ccc(N(C)C)cc2)[s+]c(C(C)(C)C)c1
inhibition [6]: 2% | inhibition [10]: 13%

inhibition at 10 µM [1]: 81% | inhibition at 1 µM [2]: 25% | Papp B-A at 1 h, 5 µM [3]: 16 nm/s | fold induction at 0.5 h [4]: 5.7 | logD at 1 h [8]: 1.6 | Ratio [9]: 8 | IC50 [11]: 34 µM | Papp A-B at 1 h, 5 µM [12]: 1.1 nm/s
SMILES: CN(C)c1ccc(-c2cc(-c3ccc(C(=S)N4CCCCC4)s3)cc(-c3ccc(N(C)C)cc3)[s+]2)cc1.[Cl-]
IC50 [7]: 6.6 µM

inhibition at 30 µM [5]: 0%
SMILES: Cc1cc(C(C)(C)C)[o+]c(C(C)(C)C)c1

inhibition at 1 µM [2]: 8% | fold induction at 0.5 h [4]: 3.5
SMILES: CC(C)(C)c1cc(-c2ccc(C(=O)O)s2)cc(C(C)(C)C)[s+]1
inhibition [6]: 0% | inhibition [10]: 0%
